# Assay results gathered from unrelated publications.
# Protocols differ between the studies behind these lines.
# Target: Tyrosine-protein kinase Yes (YES1, Homo sapiens, UniProt P07947)
SMILES,test,conditions,endpoint,value
Nc1ncc(-c2nc(N3CCOCC3)nc(N3CCOCC3)n2)c(C(F)F)n1,"binding, competition with immobilised ligand",10 µM,remaining binding,80%
C#Cc1n[nH]c2c(-c3cn([C@@H](C)c4ccccn4)c(=O)[nH]c3=O)cc(F)cc12,"enzyme activity, inhibitor",0.1 µM,inhibition,-3.4%
Cc1nn(C)cc1-c1nc2c(N3CCN(Cc4ccc(Cl)cc4)CC3)c(Cl)cnc2[nH]1,"binding, competition with immobilised ligand",1 µM,remaining binding,96%
O=c1[nH]c2ccccc2n1C1CCN(Cc2ccc(-c3[nH]c4cc5ncnc5cc4nc3-c3ccccc3)cc2)CC1,cell-free assay,0.5 µM,remaining signal,90.8%
COc1ncccc1-c1cnn2ccc(N3CCN(C(=O)OC(C)C)CC3)nc12,"binding, competition with immobilised ligand",1 µM,remaining binding,100%
Cn1cncc1[C@@](O)(COc1ccc(C#N)cc1-c1ccc(OC(F)(F)F)cc1)c1ccc(C#N)cc1,"cell-free assay, competition with immobilised ligand",1 µM,remaining binding,100%
CC(C)(C)c1cc(C=C(C#N)C#N)cc(Br)c1O,"enzyme activity, inhibitor",0.5 µM,remaining activity,83%
Cn1cc(-c2cc(F)cc(N3CCn4c(cc5c4CCCC5)C3=O)c2CO)cc(Nc2ccc(N3CCN(C4COC4)CC3)cn2)c1=O,"enzyme activity, inhibitor",0.1 µM,inhibition,11%
